In ChEMBL document CHEMBL1152541, “Staurosporine tethered peptide ligands that target cAMP-dependent protein kinase (PKA): optimization and selectivity profiling” (Bioorg Med Chem, 2009):
Activity calls are given as the source filed them. The rule behind the calls is not given here. *1 amine or outer side, *2 acyl side, *3 side chain or, on linkers, in order; H or OH if unused. Where a SMILES comes first, the peptide text is derived from it. Bridges are numbered along the chain shown (N, C = ends). [ ]: non-standard residue; d: D form. The star is where a group is joined. Staurosporine = CO[C@@H]1[C@H](N(C)*)C[C@H]2O[C@]1(C)n1c3ccccc3c3c4c(c5c6ccccc6n2c5c31)C(=O)NC4; Suc = O=C(CCC(=O)[*:2])[*:1]; Dap = NC[C@H](N)C(=O)O; βAla = NCCC(=O)O

Experiments:
[1] = target: Non-receptor tyrosine-protein kinase TYK2 (Homo sapiens) (UniProt P29597); experiment: Binding affinity to human TYK2 kinase domain 2 at 500 nM by cell-based competition binding assay relative to control in presence of DTT
[2] = target: Serine/threonine-protein kinase PLK3 (Homo sapiens) (UniProt Q9H4B4); experiment: Binding affinity to human PLK3 at 500 nM by cell-based competition binding assay relative to control in presence of DTT
[3] = target: Focal adhesion kinase 1 (Homo sapiens) (UniProt Q05397); experiment: Binding affinity to human PTK2 at 500 nM by cell-based competition binding assay relative to control in presence of DTT
[4] = target: Casein kinase I isoform gamma-2 (Homo sapiens) (UniProt P78368); experiment: Binding affinity to human CSNK1G2 at 500 nM by cell-based competition binding assay relative to control in presence of DTT
In short: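 Commercial (Ambit) competitive kinase-binding panel of 90 kinases measured the binding profile. Run under reducing conditions of 7.5 mM DTT. Binding is expressed relative to control.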

[5] = target: Mitogen-activated protein kinase 8 (Homo sapiens) (UniProt P45983); experiment: Binding affinity to human JNK1 at 200 nM by cell-based competition binding assay relative to control in presence of DTT
In short: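 Competition binding screen (Ambit) across a panel of 90 kinases, scoring test ligand displacement of each kinase's binding relative to control. The screen ran under reducing conditions with 7.5 mM DTT.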

[6] = target: Serine/threonine-protein kinase pim-1 (Homo sapiens) (UniProt P11309); experiment: Binding affinity to human PIM1 at 200 nM by cell-based competition binding assay relative to control in presence of DTT
[7] = Inhibition of PKA assessed as [gamma-32P]ATP labeling of kemptide at 33 to 100 nM by liquid scintillation counting in presence of DTT
[8] = target: T1, Bone morphogenetic protein receptor type-2 (Homo sapiens) (UniProt Q13873); experiment: Binding affinity to human BMPR2 at 200 nM by cell-based competition binding assay relative to control in presence of DTT
T1 sequence (whole entry): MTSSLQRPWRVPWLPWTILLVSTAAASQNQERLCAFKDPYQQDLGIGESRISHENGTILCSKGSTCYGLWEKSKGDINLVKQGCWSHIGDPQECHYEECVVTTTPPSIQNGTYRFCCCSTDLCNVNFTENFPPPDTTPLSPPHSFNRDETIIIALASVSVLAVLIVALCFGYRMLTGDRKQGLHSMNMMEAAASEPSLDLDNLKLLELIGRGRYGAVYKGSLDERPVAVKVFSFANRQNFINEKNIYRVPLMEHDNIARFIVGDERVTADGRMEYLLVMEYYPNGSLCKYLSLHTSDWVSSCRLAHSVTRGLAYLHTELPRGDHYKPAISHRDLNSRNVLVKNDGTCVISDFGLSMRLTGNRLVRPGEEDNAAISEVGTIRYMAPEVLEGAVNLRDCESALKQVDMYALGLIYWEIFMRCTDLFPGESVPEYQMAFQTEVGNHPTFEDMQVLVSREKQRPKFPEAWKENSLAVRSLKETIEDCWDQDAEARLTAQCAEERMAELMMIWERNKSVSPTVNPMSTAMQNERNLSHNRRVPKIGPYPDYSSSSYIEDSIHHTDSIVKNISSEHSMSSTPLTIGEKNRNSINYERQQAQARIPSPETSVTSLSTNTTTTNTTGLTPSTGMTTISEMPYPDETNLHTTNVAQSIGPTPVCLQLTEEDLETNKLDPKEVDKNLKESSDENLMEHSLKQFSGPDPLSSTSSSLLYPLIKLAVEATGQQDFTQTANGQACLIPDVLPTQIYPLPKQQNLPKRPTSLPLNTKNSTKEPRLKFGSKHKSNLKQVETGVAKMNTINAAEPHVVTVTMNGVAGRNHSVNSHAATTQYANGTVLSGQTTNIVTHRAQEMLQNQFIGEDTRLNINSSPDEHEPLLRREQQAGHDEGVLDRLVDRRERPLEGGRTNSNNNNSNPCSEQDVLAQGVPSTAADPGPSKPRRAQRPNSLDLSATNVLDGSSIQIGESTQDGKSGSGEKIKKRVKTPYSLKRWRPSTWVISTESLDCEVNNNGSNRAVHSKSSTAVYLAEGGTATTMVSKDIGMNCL
In short: (§1)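 Kinase binding profiling ran on a commercial (Ambit) competitive binding screen against a panel of 90 kinases. The screen used reducing conditions with 7.5 mM DTT. To withstand the DTT, the bivalent ligand was tested as its amide isostere, with the disulfide replaced. A staurosporine derivative carrying a 3 β-alanine linker was run as the reference compound.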

[9] = target: Serine/threonine-protein kinase PAK 2 (Homo sapiens) (UniProt Q13177); experiment: Binding affinity to human PAK2 at 50 nM by cell-based competition binding assay relative to control in presence of DTT
[10] = target: T2, Activin receptor type-1B (Homo sapiens) (UniProt P36896); experiment: Binding affinity to human ACVR1B at 50 nM by cell-based competition binding assay relative to control in presence of DTT; in short: as §1
T2 sequence (whole entry): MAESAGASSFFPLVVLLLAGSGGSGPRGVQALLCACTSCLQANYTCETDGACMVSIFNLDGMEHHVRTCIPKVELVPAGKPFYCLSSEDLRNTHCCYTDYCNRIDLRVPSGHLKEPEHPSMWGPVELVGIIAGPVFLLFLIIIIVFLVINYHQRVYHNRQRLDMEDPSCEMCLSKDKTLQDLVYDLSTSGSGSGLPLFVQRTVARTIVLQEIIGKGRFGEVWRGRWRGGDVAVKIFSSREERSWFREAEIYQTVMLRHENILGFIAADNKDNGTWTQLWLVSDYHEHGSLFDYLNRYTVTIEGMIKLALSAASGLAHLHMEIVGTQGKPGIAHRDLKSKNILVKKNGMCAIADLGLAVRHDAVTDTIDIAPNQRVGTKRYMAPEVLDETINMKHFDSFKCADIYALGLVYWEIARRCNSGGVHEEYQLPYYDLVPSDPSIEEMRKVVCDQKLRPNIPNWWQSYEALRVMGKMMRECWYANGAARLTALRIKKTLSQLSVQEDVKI

[11] = target: Cyclin-dependent kinase 16 (Homo sapiens) (UniProt Q00536); experiment: Binding affinity to human PCTK1 at 50 nM by cell-based competition binding assay relative to control in presence of DTT
[12] = target: Dual specificity mitogen-activated protein kinase kinase 1 (Homo sapiens) (UniProt Q02750); experiment: Binding affinity to human MEK1 at 50 nM by cell-based competition binding assay relative to control in presence of DTT
In short: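 Kinase binding profile from a commercial panel of 90 kinases, run as a competitive binding assay. The panel was screened under reducing conditions of 7.5 mM DTT. Signal was compared with the untreated control.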

[13] = target: Atypical kinase COQ8A, mitochondrial (Homo sapiens) (UniProt Q8NI60); experiment: Binding affinity to human ADCK3 at 50 nM by cell-based competition binding assay relative to control in presence of DTT; in short: as §1
[14] = target: Serine/threonine-protein kinase PAK 1 (Homo sapiens) (UniProt Q13153); experiment: Binding affinity to human PAK1 at 50 nM by cell-based competition binding assay relative to control in presence of DTT

SMILES	Activity [1]	Activity [2]	Activity [3]	Activity [4]	Activity [5]	Activity [6]	inhibition [7]	Activity [8]	Activity [9]	Activity [10]	Activity [11]	Activity [12]	Activity [13]	Activity [14]
CO[C@@H]1[C@H](N(C)C(=O)CCC(=O)NCCC(=O)NCCC(=O)NCCC(N)=O)C[C@H]2O[C@]1(C)n1c3ccccc3c3c4c(c5c6ccccc6n2c5c31)C(=O)NC4	19%	100%	65%	99%	–	–	–	–	–	–	–	–	–	–
CO[C@@H]1[C@H](N(C)C(=O)CCC(=O)NCCC(=O)NCCC(=O)NCCC(=O)NCCC(=O)NCCC(=O)NCCC(=O)NCCC(=O)N[C@H]2CSSC[C@@H](C(=O)NCC(N)=O)NC(=O)CNC(=O)[C@H](Cc3ccccc3)NC(=O)[C@H](C(C)C)NC(=O)[C@H](CCCNC(=N)N)NC(=O)[C@H](Cc3ccccc3)NC(=O)[C@H](C(C)C)NC2=O)C[C@H]2O[C@]1(C)n1c3ccccc3c3c4c(c5c6ccccc6n2c5c31)C(=O)NC4 ({Staurosporine-Suc-βAla-βAla-βAla-βAla-βAla-βAla-βAla}-CVFRVFGCG-NH2; disulfide 1-8)	–	–	–	–	83%	53%	inactive	93%	–	–	–	–	–	–
CO[C@@H]1[C@H](N(C)C(=O)CCC(=O)NCCC(=O)NCCC(=O)NCCC(=O)NCCC(=O)NCCC(=O)NCCC(=O)NCCC(=O)N[C@H]2CNC(=O)C[C@@H](C(N)=O)NC(=O)CNC(=O)[C@H](Cc3ccccc3)NC(=O)[C@H](C(C)C)NC(=O)[C@H](CCCNC(=N)N)NC(=O)[C@H](Cc3ccccc3)NC(=O)[C@H](C(C)C)NC2=O)C[C@H]2O[C@]1(C)n1c3ccccc3c3c4c(c5c6ccccc6n2c5c31)C(=O)NC4 ({Staurosporine-Suc-βAla-βAla-βAla-βAla-βAla-βAla-βAla}-[Dap]VFRVFGD-NH2; lactam 1-8)	–	–	–	–	–	–	Active	–	72%	100%	98%	95%	91%	66%
